Assay results taken from ChEMBL document CHEMBL2203265, “Discovery of tetrahydropyridopyrimidine phosphodiesterase 10A inhibitors for the treatment of schizophrenia” (Bioorg Med Chem Lett, 2012).
≈ marks a conversion by molar mass, not a printed value. One block for each compound: values may come before it. Calls of active or inactive are those of the source. The rule behind the calls is not given here.

Columns and labels:
[1] = biological target: cAMP and cAMP-inhibited cGMP 3',5'-cyclic phosphodiesterase 10A (Homo sapiens, UniProt Q9Y233); assay: Inhibition of PDE10A
[2] = Solubility of the compound at pH 7; format: physicochemical; settings: buffer
Rattus norvegicus [3] = assay: Toxicity in rat assessed as decrease in total body fat at 4 mg/kg, po administered for 7 days relative to vehicle-treated control; format: organism-based; set-up: dose 4 mg/kg, route oral; settings: in vivo, 168 h
How it was run: (§1)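 Rats given chronic dosing over 7 days. Body weight gain, total body fat and lean body mass recorded at the end of treatment and compared with a vehicle-treated group for statistical significance; n = 12 per group.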

Rattus norvegicus [4] = assay: Toxicity in rat assessed as decrease in weight gain at 4 mg/kg, po administered for 7 days relative to vehicle-treated control; format: organism-based; set-up: dose 4 mg/kg, route oral; settings: in vivo, 168 h; how it was run: as §1
Rattus norvegicus [5] = assay: Toxicity in rat assessed as decrease in lean body mass at 4 mg/kg, po administered for 7 days relative to vehicle-treated control; format: organism-based; set-up: dose 4 mg/kg, route oral; settings: in vivo, 168 h; how it was run: as §1
Rattus norvegicus [6] = assay: Antipsychotic activity in po dosed rat assessed as inhibition of MK801-induced hyperlocomotion; format: functional, organism-based
How it was run: (§2)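 Oral dosing in rats challenged with the psychostimulant MK-801. Locomotor activity is scored against vehicle-only animals and against animals given MK-801 alone.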

[7] = Clearance in rat; format: ADME, organism-based; settings: in vivo
Rattus norvegicus [8] = assay: Antipsychotic activity in rat assessed as inhibition of MK801-induced hyperlocomotion at 4.5 mg/kg, po; format: functional, organism-based; set-up: dose 4.5 mg/kg; how it was run: as §2
[9] = Plasma concentration in rat at 4.5 mg/kg, po at 2 hrs; format: ADME, organism-based; set-up: dose 4.5 mg/kg, route oral
How it was run: (§3)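 Plasma drug concentration is sampled 2 h after oral dosing in the rat hyperlocomotion study.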

[10] = Clearance in dog; format: ADME, organism-based, Canis lupus familiaris; settings: in vivo
Homo sapiens [11] = species on record: Homo sapiens; assay: Selectivity ratio of Ki for human PDE1A to Ki for human PDE10A
Homo sapiens [12] = species on record: Homo sapiens; assay: Selectivity ratio of Ki for human PDE5A to Ki for human PDE10A
[13] = Time-dependent inhibition of cytochrome P450; format: ADME
Rattus norvegicus [14] = assay: Toxicity in rat assessed as decrease in total body fat up to 10 mg/kg, po administered for 7 days relative to vehicle-treated control; format: organism-based; set-up: dose 10 mg/kg, route oral; settings: in vivo, 168 h
How it was run: (§4)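 Rats are dosed orally for 7 days, with olanzapine at 4 mg/kg as the comparator. Weight gain, body fat, and lean body mass are measured against vehicle, n = 12/group.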

Homo sapiens [15] = species on record: Homo sapiens; assay: Selectivity ratio of Ki for human PDE7A to Ki for human PDE10A
Rattus norvegicus [16] = assay: Toxicity in rat assessed as induction of catalepsy up to 50 mg/kg, po; format: organism-based; set-up: dose 50 mg/kg, route oral; settings: in vivo
How it was run: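 Catalepsy in rats is scored by fore-limb retraction (paw test) after oral administration, with haloperidol at 1.5 mg/kg as the control.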

Rattus norvegicus [17] = assay: Inhibition of PDE10A in rat assessed as increase in striatal cGMP level at 30 mg/kg, po after 2 hrs relative to vehicle-treated control; format: functional; set-up: scale not given: the % may be the effect or the level left
How it was run: (§5)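 Rats given the compound orally. Striatal cGMP is measured 2 h after dosing and expressed relative to vehicle-injected controls.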

Rattus norvegicus [18] = assay: Toxicity in rat assessed as decrease in weight gain up to 10 mg/kg, po administered for 7 days relative to vehicle-treated control; format: organism-based; set-up: dose 10 mg/kg, route oral; settings: in vivo, 168 h; how it was run: as §4
Homo sapiens [19] = species on record: Homo sapiens; assay: Selectivity ratio of Ki for human PDE2A to Ki for human PDE10A
[20] = Clearance in monkey; format: ADME, organism-based, Macaca mulatta; settings: rhesus monkey, in vivo
Homo sapiens [21] = species on record: Homo sapiens; assay: Selectivity ratio of Ki for human PDE4A to Ki for human PDE10A
Rattus norvegicus [22] = assay: Toxicity in rat assessed as decrease in lean body mass up to 10 mg/kg, po administered for 7 days relative to vehicle-treated control; format: organism-based; set-up: dose 10 mg/kg, route oral; settings: in vivo, 168 h; how it was run: as §4
Homo sapiens [23] = species on record: Homo sapiens; assay: Selectivity ratio of Ki for human PDE9A to Ki for human PDE10A
Rattus norvegicus [24] = assay: Toxicity in rat assessed as increase in prolactin level up to 50 mg/kg, po; format: organism-based; set-up: dose 50 mg/kg, route oral; settings: in vivo
How it was run: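 Circulating prolactin is measured in rats after oral administration, with haloperidol at 1.5 mg/kg as the control.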

[25] = Reversible inhibition of cytochrome P450; format: ADME
Rattus norvegicus [26] = species on record: Rattus norvegicus; assay: Antipsychotic activity in rat by conditioned avoidance response assay; format: functional, organism-based
Rattus norvegicus [27] = assay: Antipsychotic activity in rat assessed as inhibition of MK801-induced hyperlocomotion at 3 mg/kg, po; format: functional, organism-based; set-up: dose 3 mg/kg; how it was run: as §2
Salmonella typhimurium = assay: Mutagenicity against Salmonella typhimurium up to 5000 ug/plate by Ames test; format: toxicity, organism-based; settings: salmonella enterica subsp. enterica serovar typhimurium
Rattus norvegicus [28] = assay: Inhibition of PDE10A in po dosed rat assessed as increase in striatal cGMP level after 2 hrs relative to vehicle-treated control; format: functional, organism-based; how it was run: as §5
Rattus norvegicus [29] = assay: Antipsychotic activity in rat assessed as increase in cognitive function at 1 mg/kg, po by NOR assay; format: functional, organism-based; set-up: dose 1 mg/kg
Homo sapiens [30] = species on record: Homo sapiens; assay: Selectivity ratio of Ki for human PDE3A to Ki for human PDE10A
[31] = biological target: T1, Nuclear receptor subfamily 1 group I member 2 (Homo sapiens, UniProt O75469); assay: Activation of PXR
T1 sequence (O75469 whole entry): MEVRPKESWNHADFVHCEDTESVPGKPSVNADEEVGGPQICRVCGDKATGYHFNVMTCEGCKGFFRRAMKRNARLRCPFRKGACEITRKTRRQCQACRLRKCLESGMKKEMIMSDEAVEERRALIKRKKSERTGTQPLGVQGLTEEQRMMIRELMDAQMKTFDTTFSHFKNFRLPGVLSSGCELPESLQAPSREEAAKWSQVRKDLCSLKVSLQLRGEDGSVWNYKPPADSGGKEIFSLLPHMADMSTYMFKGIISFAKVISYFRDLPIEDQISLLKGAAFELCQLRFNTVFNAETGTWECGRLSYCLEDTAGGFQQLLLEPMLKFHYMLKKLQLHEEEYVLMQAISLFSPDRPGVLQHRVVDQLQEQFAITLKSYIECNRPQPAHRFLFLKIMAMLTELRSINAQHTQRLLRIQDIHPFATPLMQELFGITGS

Canis familiaris = assay: Cardiotoxicity in dog assessed as QTc prolongation at 13,29 and 42 mg/kg, iv administered sequentially at 30 mins periods; format: toxicity, organism-based, Canis lupus familiaris; set-up: dose 42 mg/kg, route intravenous; settings: in vivo, 0.5 h
Homo sapiens [32] = species on record: Homo sapiens; assay: Selectivity ratio of Ki for human PDE11A to Ki for human PDE10A
[33] = Plasma concentration in rat at 3 mg/kg, po at 2 hrs; format: ADME, organism-based; set-up: dose 3 mg/kg, route oral; how it was run: as §3
Homo sapiens [34] = species on record: Homo sapiens; assay: Selectivity ratio of Ki for human PDE6A to Ki for human PDE10A
Homo sapiens [35] = species on record: Homo sapiens; assay: Selectivity ratio of Ki for human PDE8A to Ki for human PDE10A

Sequence of cAMP and cAMP-inhibited cGMP 3',5'-cyclic phosphodiesterase 10A (Q9Y233 whole entry): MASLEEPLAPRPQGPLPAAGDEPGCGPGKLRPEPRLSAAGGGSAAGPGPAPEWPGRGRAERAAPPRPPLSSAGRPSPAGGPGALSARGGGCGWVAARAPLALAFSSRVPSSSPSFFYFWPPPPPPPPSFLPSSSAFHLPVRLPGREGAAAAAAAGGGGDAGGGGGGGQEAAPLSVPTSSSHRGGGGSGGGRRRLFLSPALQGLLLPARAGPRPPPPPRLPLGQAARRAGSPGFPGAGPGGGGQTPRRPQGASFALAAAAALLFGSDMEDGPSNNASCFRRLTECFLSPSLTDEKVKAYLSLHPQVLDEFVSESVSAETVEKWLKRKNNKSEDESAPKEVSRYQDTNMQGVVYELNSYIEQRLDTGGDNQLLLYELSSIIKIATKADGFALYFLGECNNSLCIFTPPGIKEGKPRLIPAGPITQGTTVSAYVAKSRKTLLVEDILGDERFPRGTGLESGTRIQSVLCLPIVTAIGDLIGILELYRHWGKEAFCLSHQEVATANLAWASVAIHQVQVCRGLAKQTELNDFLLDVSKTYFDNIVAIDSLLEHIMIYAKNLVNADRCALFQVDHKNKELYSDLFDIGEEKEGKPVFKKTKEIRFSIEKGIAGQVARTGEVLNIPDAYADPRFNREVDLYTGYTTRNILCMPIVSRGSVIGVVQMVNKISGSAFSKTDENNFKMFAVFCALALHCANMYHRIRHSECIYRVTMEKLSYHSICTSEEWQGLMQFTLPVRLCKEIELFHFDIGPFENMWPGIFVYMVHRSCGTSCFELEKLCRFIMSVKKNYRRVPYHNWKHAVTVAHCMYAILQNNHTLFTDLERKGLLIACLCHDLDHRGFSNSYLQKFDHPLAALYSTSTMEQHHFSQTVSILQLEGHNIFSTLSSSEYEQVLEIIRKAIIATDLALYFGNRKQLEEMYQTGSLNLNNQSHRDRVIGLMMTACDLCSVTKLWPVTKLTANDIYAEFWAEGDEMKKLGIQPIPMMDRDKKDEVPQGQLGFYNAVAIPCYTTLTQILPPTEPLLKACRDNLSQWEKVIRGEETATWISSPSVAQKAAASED

Compound: Cc1cc2c(s1)Nc1ccccc1N=C2N1CCN(C)CC1 [OLANZAPINE]
Activity (Rattus norvegicus [3]): Toxic
Activity (Rattus norvegicus [4]): Toxic
Activity (Rattus norvegicus [5]): Toxic

Compound: CC(C)Oc1nc(-c2ccc(Cl)nc2)nc2c1CN(C(=O)c1cn(C)cn1)CC2.Cl
inhibition (Rattus norvegicus [6]): Dose-dependent effect
clearance [7]: 2.4 mL/min/kg
inhibition (Rattus norvegicus [8]): Active
concentration at 2 h [9]: 3000 nM
clearance [10]: 0.94 mL/min/kg
solubility [2]: 69 µM

Compound: CN(CCc1ccccn1)c1nc(-c2ccccc2)nc2c1CN(C(=O)Nc1ccccc1)CC2
Ki [1]: 500 nM

Compound: COCCOc1nc(-c2ccncc2)nc2c1CN(C(=O)Nc1ccccc1)CC2
Ki [1]: 135 nM
solubility [2]: > 75 µM

Compound: CN(C)c1nc2c(c(N(C)CCc3ccccn3)n1)CN(C(=O)Nc1ccccc1)CC2
Ki [1]: 512 nM

Compound: CC(C)Oc1nc(-c2ccc(Cl)nc2)nc2c1CN(C(=O)N(C)c1cn[nH]c1)CC2
Ki [1]: 1 nM

Compound: Cc1ccncc1NC(=O)N1CCc2nc(-c3ccc(O)nc3)nc(OC(C)C)c2C1
Ki [1]: 63 nM

Compound: COc1nc(-c2cccnc2)nc2c1CN(C(=O)Nc1ccccc1)CC2
Ki [1]: 93 nM
solubility [2]: > 75 µM

Compound: CN(CCc1ccccn1)c1nc(-c2cccc(Br)c2)nc2c1CN(C(=O)Nc1ccccc1)CC2
Ki [1]: 991 nM
solubility [2]: < 10 µM

Now from value to compound, other results behind:

Ki [1]: 17 nM
solubility [2]: > 75 µM
Compound: CC(C)Oc1nc(-c2cccnc2)nc2c1CN(C(=O)Nc1ccccc1)CC2

Ki [1]: 422 nM
solubility [2]: > 75 µM
Compound: COc1nc(-c2ccncc2)nc2c1CN(C(=O)Nc1ccccc1)CC2

Ki [1]: 4340 nM
Compound: Cc1nc2c(c(N(C)CCc3ccccn3)n1)CN(C(=O)Nc1ccccc1)CC2

Ki [1]: 223 nM
solubility [2]: > 75 µM
Compound: CN(CCc1ccccn1)c1nc(-c2ccncc2)nc2c1CN(C(=O)NC(C)(C)C)CC2

Ki [1]: 94 nM
solubility [2]: > 75 µM
Compound: CN(CCc1ccccn1)c1nc(-c2ccncc2)nc2c1CN(C(=O)Nc1ccccc1)CC2

Ki [1]: 0.6 nM
Compound: Cc1ccncc1NC(=O)N1CCc2nc(-c3ccc(Cl)nc3)nc(OC(C)C)c2C1

Ki [1]: 121 nM
solubility [2]: > 75 µM
Compound: CN(CCc1ccccn1)c1nc(-c2cccnc2)nc2c1CN(C(=O)Nc1ccccc1)CC2

Ratio Ki (Homo sapiens [11]): > 1000
Ratio Ki (Homo sapiens [12]): 116
inhibition (INH) [13]: Not Active
Ratio Ki (Homo sapiens [15]): > 1000
Ratio Ki (Homo sapiens [19]): > 1000
clearance [20]: 7.7 mL/min/kg
Ratio Ki (Homo sapiens [21]): > 1000
Ratio Ki (Homo sapiens [23]): > 1000
inhibition (INH) [25]: Not Active
clearance [7]: 6 mL/min/kg
Ratio Ki (Homo sapiens [30]): > 1000
Activity [31]: Not Active
Ratio Ki (Homo sapiens [32]): 300
concentration at 2 h [33]: 730 nM
Ratio Ki (Homo sapiens [34]): 44
Ratio Ki (Homo sapiens [35]): > 1000
clearance [10]: 3.8 mL/min/kg
solubility [2]: 20 µM (≈ 9.3 µg/mL)
Compound: COCCOc1nc(-c2ccc(Cl)nc2)nc2c1CN(C(=O)c1ncn3ccccc13)CC2 [THPP-1]
inhibition (Rattus norvegicus [6]): Dose-dependent effect
Activity (Rattus norvegicus [14]): Non-toxic
Activity (Rattus norvegicus [16]): Non-toxic
Activity (Rattus norvegicus [17]): >150%
Activity (Rattus norvegicus [18]): Non-toxic
Activity (Rattus norvegicus [22]): Non-toxic
Activity (Rattus norvegicus [24]): Non-toxic
Activity (Rattus norvegicus [26]): Dose-dependent effect
Activity (Rattus norvegicus [27]): Active
Activity (Salmonella typhimurium): Non-toxic
inhibition (Rattus norvegicus [28]): Dose-dependent effect
Activity (Rattus norvegicus [29]): Active
Activity (Canis familiaris): Non-toxic
